# Measured values pooled from the literature.
# Each line is one published result; the experiments were not run side by side.
# CYP1B1: Cytochrome P450 1B1 (CYP1B1, Homo sapiens, UniProt Q16678)
# Hypoxanthine-guanine-xanthine phosphoribosyltransferase: Hypoxanthine-guanine-xanthine phosphoribosyltransferase (Plasmodium falciparum, UniProt P20035)
# DRD5: D(1B) dopamine receptor (DRD5, Homo sapiens, UniProt P21918)
# HRH3: Histamine H3 receptor (HRH3, Homo sapiens, UniProt Q9Y5N1)
# SLC10A2: Ileal sodium/bile acid cotransporter (SLC10A2, Homo sapiens, UniProt Q12908)
# WDR5: WD repeat-containing protein 5 (WDR5, Homo sapiens, UniProt P61964)
SMILES,target,test,conditions,Ki [nM]
C#Cc1cccc(-c2cc(=O)c3ccccc3o2)c1,CYP1B1,"enzyme activity, inhibitor, fluorescence","6 min, pH 7.6",160
COc1ccc(C2=NN(C(C)C)C(=O)C3CC=CCC23)cc1-c1ccc(C(=O)N2CCC[C@@H]2C(N)=O)cc1 (mixture of isomers),"Class 1 phosphodiesterase PDEB1 (PDEB1, Trypanosoma brucei, UniProt Q8WQX9)","enzyme activity, inhibitor",,631
O=c1c(O)c(NCC[C@@H](CO)NCc2c[nH]c3c(O)ncnc23)c1=O,Hypoxanthine-guanine-xanthine phosphoribosyltransferase,"enzyme activity, inhibitor",pH 7.4,> 20000
CN(C(=O)[C@@H]1Cc2ccccc2CN1C(=O)c1ccc(Cl)s1)c1ccc(N2CCCCC2=O)cc1,"Coagulation factor X (F10, Homo sapiens, UniProt P00742)","enzyme activity, inhibitor, absorbance",,28000
CCCNc1nc2ccccc2n1Cc1ccc(Cl)cc1,DRD5,"cell-free assay, radioligand",,5660
O=C1c2ccccc2CCCN1CCCCN1CCN(c2ccccn2)CC1,DRD5,"ligand displacement, radioligand",,> 10000
C#Cc1ccccc1-c1cc(=O)c2ccccc2o1,CYP1B1,"enzyme activity, inhibitor, fluorescence","6 min, pH 7.6",610
CN(C)c1ccc(/C=C2\CCc3ccc(OCCCN4CCCCC4)cc3C2=O)cc1,HRH3,"ligand displacement, radioligand",cell membranes,149
NS(=O)(=O)c1cc(C2(O)NC(=O)c3ccccc32)ccc1Cl (centres unmarked),SLC10A2,"transporter uptake, inhibitor",,707000
CN(C)c1ccc(/C=C2\CCc3cc(OCCCN4CCCCC4)ccc3C2=O)cc1,HRH3,"ligand displacement, radioligand",cell membranes,70
COc1cc(O)c(CC=C(C)C)c(O)c1C(=O)/C=C/c1ccc(O)cc1,CYP1B1,"enzyme activity, inhibitor, fluorescence","15 min, pH 7.4",170
c1cc2c(cc1OCCCCCN1CCCCCC1)CCC2,HRH3,"ligand displacement, radioligand",cell membranes,64.5
CCOC(=O)[C@](CC)(CCCS(=O)(=O)CCOCCOCCNC(=O)OC(C)(C)C)NC(=O)c1ccc(C2CC2)c(Cc2ccc(F)cc2)n1,"Cannabinoid receptor 2 (CNR2, Homo sapiens, UniProt P34972)","ligand displacement, radioligand",cell membranes,45
O=c1cc([C@@H](CO)NCc2c[nH]c3c(O)ncnc23)o[nH]1,Hypoxanthine-guanine-xanthine phosphoribosyltransferase,"enzyme activity, inhibitor",pH 7.4,> 20000
CC(C)(C#N)c1cc(Cn2cncn2)cc(C(C)(C)C#N)c1,SLC10A2,"transporter uptake, inhibitor",,402000
O=c1c(O)c(NC[C@@H](CO)NCc2c[nH]c3c(O)ncnc23)c1=O,Hypoxanthine-guanine-xanthine phosphoribosyltransferase,"enzyme activity, inhibitor",pH 7.4,> 20000
CCCCN1CCC(COC(=O)c2ccc(N)c(OCF)c2)CC1,"Beta-2 adrenergic receptor (ADRB2, Homo sapiens, UniProt P07550)","cell-free assay, radioligand",,> 10000
CN(C)c1ccc(/C=C/C=C2\CCc3ccc(OCc4ccc(OCCCN5CCCCC5)cc4)cc3C2=O)cc1,HRH3,"ligand displacement, radioligand",cell membranes,87
COc1ccc([C@@H]2Sc3ccccc3N(CCN(C)C)C(=O)[C@@H]2OC(C)=O)cc1,SLC10A2,"transporter uptake, inhibitor",,211000
O=C1N[C@@H]([C@@H](CO)NCc2c[nH]c3c(O)ncnc23)CO1,Hypoxanthine-guanine-xanthine phosphoribosyltransferase,"enzyme activity, inhibitor",pH 7.4,> 20000
CCOC(=O)C1=C(C)NC(C)=C(C(=O)OC)C1c1cccc(Cl)c1Cl (centres unmarked),SLC10A2,"transporter uptake, inhibitor",,49700
COc1cc(CNC(=O)c2cccc(CNC3=NCCN3)c2F)cc(OC)c1,WDR5,"ligand displacement, TR-FRET",,> 33
NS(=O)(=O)c1cc2c(cc1Cl)NC(C(Cl)Cl)NS2(=O)=O (centres unmarked),SLC10A2,"transporter uptake, inhibitor",,377000
Cc1nc(F)ccc1-c1cc(Cn2ccn(C)c2=N)cc(C(=O)NCc2ccc(Cl)c(Cl)c2)c1,WDR5,"ligand displacement, FP",,< 0.001
CCc1ccc(OCCCCCCN2CCCC(C)C2)cc1 (centres unmarked),HRH3,"ligand displacement, radioligand",cell membranes,74.1
CCOC(=O)C1=C(COCCN)NC(C)=C(C(=O)OC)C1c1ccccc1Cl (centres unmarked),SLC10A2,"transporter uptake, inhibitor",,< 100000
CCCc1ccc(OCCCCCN2CCCC(C)C2)cc1 (centres unmarked),HRH3,"ligand displacement, radioligand",cell membranes,38.4
O=C(NCc1cc(Cl)cc(Cl)c1)c1cccc(Cn2ccnc2)c1,WDR5,"ligand displacement, TR-FRET",,> 33
CN1CCN(CC/C=C2/c3ccccc3Sc3ccc(S(=O)(=O)N(C)C)cc32)CC1,SLC10A2,"transporter uptake, inhibitor",,808000
Cc1nc(F)ccc1-c1cc(C(=O)NCc2ccc(Cl)c(Cl)c2)ccc1Cn1ccn(C)c1=N,WDR5,"ligand displacement, TR-FRET",,> 33
COc1ccc2c(c1)C(=O)N(CCCN1CCN(c3ccccc3OC)CC1)C2,DRD5,"ligand displacement, radioligand",,8290
O=C1CCCc2cc(OCc3ccc(OCCCN4CCCCC4)cc3)ccc21,HRH3,"ligand displacement, radioligand",cell membranes,19
COC(=O)C1=C(C)NC(C)=C(C(=O)OC(C)C)C1c1cccc2nonc12 (centres unmarked),SLC10A2,"transporter uptake, inhibitor",,19400
C#Cc1ccc2cc(-c3ccccc3)c(=O)oc2c1,CYP1B1,"enzyme activity, inhibitor, fluorescence","6 min, pH 7.6",1720
O=C1CN(C[C@@H](CO)NCc2c[nH]c3c(O)ncnc23)S(=O)(=O)N1,Hypoxanthine-guanine-xanthine phosphoribosyltransferase,"enzyme activity, inhibitor",pH 7.4,> 20000
O=C1CCCc2cc(OCCCN3CCCCC3)ccc21,HRH3,"ligand displacement, radioligand",cell membranes,68
CN1CCN(CCCOc2ccc(Nc3nccc(N4CCN(C)CC4)n3)cc2)CC1,HRH3,"ligand displacement, radioligand",cell membranes,646
C#Cc1ccc(-c2cc(=O)c3ccccc3o2)cc1,CYP1B1,"enzyme activity, inhibitor, fluorescence","6 min, pH 7.6",130
